Bioassay records as filed in PubChem.
KCNQ1 block = inhibitors of human KCNQ1 channel, primary screen, cell-based, thallium flux, high-throughput | hit rate 1.3% among 310,000 | Potassium voltage-gated channel subfamily KQT member 1 (Homo sapiens), P51787 | CHO-K1 KCNQ1, FluxOR thallium flux fluorescence; stronger effect = higher value | B-score at 10 µM;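 active = compounds whose thallium flux B-score, printed positive for inhibition, exceeds three library SD while starting fluorescence stays within three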;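 also: channel opened by potassium depolarization with thallium stimulus after 20 min compound exposure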
Target sequence (P51787 whole entry, looked up): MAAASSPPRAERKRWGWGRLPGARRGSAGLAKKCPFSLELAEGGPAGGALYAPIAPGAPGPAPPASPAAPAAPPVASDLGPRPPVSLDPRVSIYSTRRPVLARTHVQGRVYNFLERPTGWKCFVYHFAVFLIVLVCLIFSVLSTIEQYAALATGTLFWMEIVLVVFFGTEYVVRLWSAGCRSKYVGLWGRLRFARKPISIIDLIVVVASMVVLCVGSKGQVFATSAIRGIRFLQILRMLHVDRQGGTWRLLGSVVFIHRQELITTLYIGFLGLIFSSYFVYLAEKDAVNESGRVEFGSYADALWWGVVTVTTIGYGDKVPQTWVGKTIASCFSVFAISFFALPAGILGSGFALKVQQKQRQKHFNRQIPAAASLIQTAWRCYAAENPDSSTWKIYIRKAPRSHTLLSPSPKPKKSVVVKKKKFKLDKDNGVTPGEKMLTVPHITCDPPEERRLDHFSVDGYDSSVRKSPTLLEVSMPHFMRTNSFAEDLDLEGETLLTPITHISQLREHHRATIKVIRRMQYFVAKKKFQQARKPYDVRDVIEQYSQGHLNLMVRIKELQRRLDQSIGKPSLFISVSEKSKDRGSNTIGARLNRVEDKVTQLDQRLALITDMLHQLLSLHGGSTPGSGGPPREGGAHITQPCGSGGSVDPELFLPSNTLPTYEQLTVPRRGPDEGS
Kir21 inh = inhibitors of mouse Kir2.1 inward-rectifier potassium channel | B-score at 10 µM | hit rate 0.85% among 310,000 | AID 1672, 2009 | Inward rectifier potassium channel 2 (Mus musculus), P35561 | HEK293-Kir2.1, FluxOR thallium flux fluorescence; stronger effect = lower value;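 active = fluorescence ratio B-score at or below minus 3 SD of library scores, with starting-brightness B-score within 2 SD, cut at about -4.2 in these data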;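 also: channel flux triggered by added potassium and thallium sulfate stimulus; B-score of peak minus minimum fluorescence over baseline after thallium stimulus; more negative B-score means stronger Kir2.1 block with less thallium influx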
hERG protect = hERG rescue from dofetilide block, primary screen, cell-based, CHO-hERG, FluxOR thallium flux, dofetilide IC70 | dofetilide IC70 present | Voltage-gated inwardly rectifying potassium channel KCNH2 (Homo sapiens), Q12809 | activation (rescue from dofetilide block), less the hit threshold, % at 10 µM | hit rate 0.51% among 310,000 | AID 1511, 2009;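 active = activation above the mean of controls blocked by dofetilide plus 5 SD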;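 also: thallium influx through hERG after potassium depolarization seen as dye fluorescence rise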
KCNK3 block = human KCNK3 channel inhibitors, primary screen, CHO cells, FluxOR thallium flux, B-score; Potassium channel subfamily K member 3 (Homo sapiens), O14649; AID 602410, 2012; B-score at 10 µM; FluxOR fluorescence; stronger effect = lower value; hit rate 0.84% among 340,000;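 active = B-score under library mean minus 4 SD, starting fluorescence ratio at most library mean plus 5 SD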;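 also: more negative B-score means stronger inhibition of thallium flux through KCNK3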
KCNK9 inh = KCNK9 potassium channel inhibitors, primary screen, HEK293 cells, thallium flux; AID 488922, 2010; FluxOR thallium flux fluorescence; stronger effect = lower value; hit rate 1.2% among 310,000; B-score at 10 µM;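 active = ratio B-score over 3 SD below the library mean, with starting fluorescence within 5 SD of its mean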;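 also: negative B-score means less thallium flux so channel inhibition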
KCNQ1 act = potentiators or activators of KCNQ1 channel, primary screen, cell-based, thallium flux, high-throughput. Potassium voltage-gated channel subfamily KQT member 1 (Homo sapiens), P51787. CHO-K1 KCNQ1, thallium flux FluxOR fluorescence; stronger effect = higher value. B-score at 10 µM. hit rate 0.35% among 310,000. AID 2648, 2010;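 active = fluorescence ratio B-score, a plate-corrected score, at least three library SD, with initial intensity B-score within 5 SD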
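Assay system: CHO-K1 cells stably expressing KCNQ1; Medium: assay buffer with matched DMSO; Also added: K+/Tl+ depolarizing stimulus; Dosing: single dose; Timing: dye 90 min, compound 20 min, room temperature; Measured by: kinetic FluxOR thallium fluorescence, 10-s 1-Hz baseline, 110-s post-stimulus read; Read-out: peak-minus-minimum fluorescence over initial fluorescence, negative-control normalized, B-scored.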
The depositor's hits bear a star. Rows were chosen to be rich in hits. Some 3.7% of all compounds tested hit in one or more screens of this group.

Screening Cc1ccc(S(=O)(=O)N2CCN(C(=O)Cn3nc(C(=O)O)c4ccccc4c3=O)CC2)cc1 returned KCNQ1 block inactive, Kir21 inh 1.6, hERG protect -11, KCNK9 inh inactive and KCNQ1 act inactive.
Screening Cc1ccc(-c2nc(N)s[n+]2-c2ccccc2)cc1 returned KCNQ1 block inactive, Kir21 inh -3.6, hERG protect 10*, KCNK3 block inactive, KCNK9 inh inactive and KCNQ1 act inactive.
`O=c1ccc(-c2nc3ccccc3n2Cc2ccc(Cl)cc2)c[nH]1` gave KCNQ1 block inactive, Kir21 inh -0.08, hERG protect -12, KCNK3 block inactive, KCNK9 inh inactive and KCNQ1 act 10*.
For COc1ccc(OC)c(COC(=O)c2cccc(S(=O)(=O)N3CCCCC3)c2)c1 the results were KCNK3 block -8.8*.
Cc1cc(N/N=C/c2c[nH]c3ccccc23)c2ccccc2n1 was read as KCNQ1 block inactive, Kir21 inh 0.93, hERG protect -10, KCNK3 block inactive, KCNK9 inh inactive and KCNQ1 act inactive.
Cc1ccc(NC(=O)C2COc3ccccc3O2)cc1S(=O)(=O)N1CCCCC1 (configuration not stated) was read as KCNK3 block inactive.
Clc1ccc2[nH]c3c(NCCN4CCOCC4)ncnc3c2c1 was read as KCNQ1 block inactive, Kir21 inh -1.1, hERG protect -17, KCNK3 block inactive, KCNK9 inh inactive and KCNQ1 act inactive.
For COc1cccc(C(=O)Nc2c(F)c(F)c(F)c(F)c2F)c1 the results were KCNQ1 block inactive, Kir21 inh 2.4, hERG protect -11, KCNK3 block inactive, KCNK9 inh inactive and KCNQ1 act inactive.
Screening CCn1c2ccccc2c2cc(NC(=O)c3coc(=O)c(Br)c3)ccc21 returned KCNQ1 block inactive, Kir21 inh -1.3, hERG protect -19, KCNK9 inh -8.8* and KCNQ1 act inactive.
`COc1ccc(NC(=O)CSc2nc3ccccc3c(=O)n2CCCN2CCCCC2)c(OC)c1` gave KCNQ1 block inactive, Kir21 inh -6.1*, hERG protect -6, KCNK3 block inactive, KCNK9 inh inactive and KCNQ1 act inactive.
CCCn1nc([N+](=O)[O-])c(C(C#N)c2nc3ccccc3o2)c(Cl)c1=O (configuration not stated) was read as KCNQ1 block 6*, Kir21 inh -0.72, hERG protect -16, KCNK3 block inactive, KCNK9 inh inactive and KCNQ1 act inactive.
COCCn1cnnc1SCC(=O)Nc1cccc(S(=O)(=O)N(C)c2ccccc2)c1 was read as KCNQ1 block inactive, Kir21 inh -0.45, hERG protect -8, KCNK3 block inactive, KCNK9 inh inactive and KCNQ1 act inactive.
Screening O=C(Oc1ccc(/C=N/Nc2ccccc2)cc1)c1ccccc1 returned KCNQ1 block inactive, Kir21 inh -4.6*, hERG protect -13, KCNK3 block inactive, KCNK9 inh inactive and KCNQ1 act inactive.
Screening Clc1ccc2c(SCC3CO3)c3ccccc3nc2c1 (configuration not stated) returned KCNK3 block inactive.
Screening O=C(Nc1cc(C(F)(F)F)ccc1Cl)C(Sc1nnc(-c2cccs2)o1)c1ccccc1 (configuration not stated) returned KCNQ1 block 6*, Kir21 inh -1.9, hERG protect -13, KCNK3 block inactive, KCNK9 inh inactive and KCNQ1 act inactive.
For C=CCn1c(=S)[nH]c2nc3c(cc2c1=O)CCCC3 the results were KCNQ1 block inactive, Kir21 inh 0.77, hERG protect 5.9*, KCNK3 block inactive, KCNK9 inh inactive and KCNQ1 act 9*.
Screening C(#CCN1CCC(Cc2ccccc2)CC1)COCCOCc1ccccc1 returned KCNQ1 block inactive, Kir21 inh -5*, hERG protect -14, KCNK3 block inactive, KCNK9 inh inactive and KCNQ1 act inactive.
CC1(c2ccc(OC(F)F)cc2)NC(=O)N(CC(=O)c2ccc3c(c2)OCO3)C1=O (configuration not stated) was read as KCNQ1 block inactive, Kir21 inh 0.29, hERG protect -13, KCNK3 block inactive, KCNK9 inh inactive and KCNQ1 act inactive.
CCN1CC=C2C(C#N)=C(N)C(C#N)(C#N)C(c3cc(Cl)ccc3Cl)C2C1 (configuration not stated) was read as KCNQ1 block 12*, Kir21 inh -3.6, hERG protect -12, KCNK3 block -10*, KCNK9 inh inactive and KCNQ1 act inactive.
Screening COC(=O)C1=C(C)N=C2SCCC(=O)N2C1c1cc(Br)ccc1OC (configuration not stated) returned KCNQ1 block inactive, Kir21 inh -0.29, hERG protect -10, KCNK3 block inactive, KCNK9 inh inactive and KCNQ1 act inactive.
O=C(OCC(=O)N(CCc1ccccc1)Cc1ccccc1)c1cccc(O)c1 was read as KCNQ1 block inactive, Kir21 inh -2.3, hERG protect -4, KCNK3 block inactive, KCNK9 inh inactive and KCNQ1 act inactive.
For CCn1c(CNc2ccc(F)cc2)nnc1SCC(=O)OC1CCCCC1 the results were KCNQ1 block inactive, Kir21 inh -4.5*, hERG protect -3, KCNK3 block inactive, KCNK9 inh inactive and KCNQ1 act inactive.
`CCOC(=O)c1[nH]c2cc3c(cc2c1NC(=O)CN1CCN(CCO)CC1)OCO3` gave KCNQ1 block inactive, Kir21 inh 0.58, hERG protect -7, KCNK3 block inactive, KCNK9 inh inactive and KCNQ1 act inactive.
Cc1ccsc1/C=N/NC(=O)c1nnn(-c2nonc2N)c1CN(C)c1ccccc1 was read as KCNQ1 block inactive, Kir21 inh 0.11, hERG protect -11, KCNK3 block inactive, KCNK9 inh inactive and KCNQ1 act inactive.
`N=c1c2c(-c3ccccc3)c(-c3ccccc3)n(Cc3ccco3)c2ncn1CCCn1ccnc1` gave KCNQ1 block inactive, Kir21 inh -7.7*, hERG protect -16, KCNK3 block inactive, KCNK9 inh inactive and KCNQ1 act inactive.
Screening Cc1nc2ccccc2n1Cc1ccc(Cl)cc1 returned KCNQ1 block 6*, Kir21 inh 1.2, hERG protect -5, KCNK3 block inactive, KCNK9 inh inactive and KCNQ1 act inactive.
